Test results: ChEMBL document CHEMBL6115024 (J Med Chem, 2025)
Activity calls are given as the source filed them. The rule behind the calls is not given here.

Experiments:
Albumin = Albumin (Homo sapiens, UniProt P02768); test: Binding affinity to CM5-chip immobilized human serum albumin assessed as fold change in equilibrium association constant by SPR analysis relative to semaglutide
[1] = target: T1, Glucagon-like peptide 1 receptor (Homo sapiens, UniProt P43220); test: Agonist activity at GLP-1 receptor (unknown origin) overexpressed in CHO-K1 cells assessed as cAMP production incubated for 30 mins by HitHunter cAMP assay; assay type: functional, cell-based
T1 sequence (P43220 whole entry): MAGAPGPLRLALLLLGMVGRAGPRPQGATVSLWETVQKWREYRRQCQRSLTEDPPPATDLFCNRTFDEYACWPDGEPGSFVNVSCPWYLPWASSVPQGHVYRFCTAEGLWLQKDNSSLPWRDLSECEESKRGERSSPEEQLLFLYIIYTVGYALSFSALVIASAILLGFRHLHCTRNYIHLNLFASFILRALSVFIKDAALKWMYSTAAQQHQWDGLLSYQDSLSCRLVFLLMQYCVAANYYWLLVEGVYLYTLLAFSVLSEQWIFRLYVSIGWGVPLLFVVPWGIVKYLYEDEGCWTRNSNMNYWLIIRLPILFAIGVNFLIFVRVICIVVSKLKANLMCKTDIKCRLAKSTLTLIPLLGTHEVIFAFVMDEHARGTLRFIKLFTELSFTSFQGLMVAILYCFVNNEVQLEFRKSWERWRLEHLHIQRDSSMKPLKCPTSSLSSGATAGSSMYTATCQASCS

[2] = target: T1, Glucagon-like peptide 1 receptor; test: Agonist activity at GLP-1 receptor (unknown origin) overexpressed in CHO-K1 cells assessed as cAMP production incubated for 30 mins in presence of HSA by HitHunter cAMP assay; assay type: functional, cell-based
Mus musculus [3] = test: Inhibition of fatty liver in GAN-DIO-NASH C57BL/6JNarl mouse assessed as improvement in liver health at 30 nmol/kg, sc qd for 70 days; assay type: functional, organism-based; settings: time 70.0 day
Summary of the method: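 Male GAN-DIO-NASH mice on GAN diet dosed daily with PBS or 5–30 nmol/kg for 10 weeks; body weight, fat mass and ALT on days 0 and 70, liver H&E at 20×, liver triglycerides post-treatment; mean ± SEM, ANOVA or Student's t test.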

Mus musculus [4] = test: Induction of glycemic control in diet-induced obese C57BL/6 mouse assessed as reduction in blood glucose level at 30 nmol/kg, sc treated for 40 days administered on every 4 days relative to control; assay type: functional, organism-based; settings: time 40.0 day
Mus musculus [5] = test: Induction of glycemic control in db/db mouse assessed as reduction in large lipid droplets in liver at 10 to 30 nmol/kg, sc treated for 8 weeks administered on every 2 days by H and E staining based analysis; assay type: functional, organism-based; settings: dose 10-30 nmol/kg
Summary of the method: (§1)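 After 8 weeks of sc dosing (10 or 30 nmol/kg every 2 days) of db/db mice, liver and iWAT fixed in 4% paraformaldehyde, paraffin-embedded, sectioned and H&E stained; adipocyte area and diameter distributions and liver steatosis, hypertrophy, ballooning scored.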

Mus musculus [6] = test: Induction of glycemic control in db/db mouse assessed as reduction in macrovesicular steatosis in liver at 10 to 30 nmol/kg, sc treated for 8 weeks administered on every 2 days by H and E staining based analysis; assay type: functional, organism-based; settings: dose 10-30 nmol/kg; summary of the method: as §1
Pancreatic islet = test: Induction of insulin secretion in C57BL6/J mouse pancreatic islet at 10 to 100 nM incubated for 24 hrs in presence of 2.5 mM glucose by ELISA; assay type: functional, cell-based; settings: dose 10-100 nM
Mus musculus [7] = test: Induction of glycemic control in db/db mouse assessed as reduction in blood glucose level administered subcutaneously measured upto 120 hrs; assay type: functional, organism-based; settings: dose 1-100 nmol/kg, route sc
Mus musculus [8] = test: Induction of glycemic control in db/db mouse assessed as reduction in polydipsia at 10 to 30 nmol/kg, sc treated for 8 weeks administered on every 2 days; assay type: functional, organism-based; settings: dose 10-30 nmol/kg
Summary of the method: (§2)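 db/db mice dosed sc with PBS or 10 or 30 nmol/kg every 2 days for 8 weeks; body weight, food and water intake recorded every 2 days; on day 59 heart, liver, iWAT and BAT excised and weighed; mean ± SEM, ANOVA with multiple comparisons.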

Mus musculus [9] = test: Induction of glycemic control in diet-induced obese C57BL/6 mouse assessed as increase in proportion of small adipocytes at 3 to 100 nmol/kg, sc treated for 40 days administered on every 4 days by H and E staining based analysis; assay type: functional, organism-based; settings: dose 3-100 nmol/kg, time 40.0 day
Summary of the method: (§3)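 Male C57BL/6 mice fed 45% kcal fat diet from 6 to 18–20 weeks old, kept on diet, given sc PBS (100 μL) or 3–100 nmol/kg every 4 days for 40 days; glucose monitored; body weight, composition, blood chemistry and H&E histology of fixed liver and iWAT assessed post-treatment.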

Mus musculus [10] = test: Induction of glycemic control in diet-induced obese C57BL/6 mouse assessed as reduction in fat mass at 3 to 100 nmol/kg, sc treated for 40 days administered on every 4 days; assay type: functional, organism-based; settings: dose 3-100 nmol/kg, time 40.0 day; summary of the method: as §3
Mus musculus [11] = test: Effect on brown adipose tissue weight in db/db mouse at 10 to 30 nmol/kg, sc treated for 8 weeks administered on every 2 days; assay type: functional, organism-based; settings: dose 10-30 nmol/kg; summary of the method: as §2
Mus musculus [12] = test: Induction of glycemic control in db/db mouse assessed as reduction in polyphagia at 10 to 30 nmol/kg, sc treated for 8 weeks administered on every 2 days; assay type: functional, organism-based; settings: dose 10-30 nmol/kg; summary of the method: as §2
Mus musculus [13] = test: Induction of glycemic control in db/db mouse assessed as reduction in blood glucose level at 30 nmol/kg, sc measured after 48 hrs; assay type: functional, organism-based
Mus musculus [14] = test: Induction of glycemic control in db/db mouse assessed as reduction in blood glucose level at 1 to 100 nmol/kg, sc measured upto 120 hrs; assay type: functional, organism-based
Summary of the method: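 db/db mice, three per dose group, got a single sc dose of 1, 3, 10, 30 or 100 nmol/kg, with a PBS control. Blood glucose was measured before dosing and at multiple time points after. EC50 was derived from the dose–response profiles by nonlinear regression. Mean ± SEM.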

Mus musculus [15] = test: Induction of glycemic control in diet-induced obese C57BL/6 mouse assessed as decrease in proportion of large adipocytes at 3 to 100 nmol/kg, sc treated for 40 days administered on every 4 days by H and E staining based analysis; assay type: functional, organism-based; settings: dose 3-100 nmol/kg, time 40.0 day; summary of the method: as §3
Mus musculus [16] = test: Effect on heart weight in db/db mouse at 10 to 30 nmol/kg, sc treated for 8 weeks administered on every 2 days; assay type: functional, organism-based; settings: dose 10-30 nmol/kg; summary of the method: as §2
Mus musculus [17] = test: Effect on ALT level in diet-induced obese C57BL/6 mouse at 3 to 100 nmol/kg, sc treated for 40 days administered on every 4 days; assay type: functional, organism-based; settings: dose 3-100 nmol/kg, time 40.0 day
Mus musculus [18] = test: Induction of glycemic control in diet-induced obese C57BL/6 mouse assessed as increase in lean mass at 3 to 100 nmol/kg, sc treated for 40 days administered on every 4 days; assay type: functional, organism-based; settings: dose 3-100 nmol/kg, time 40.0 day; summary of the method: as §3
Mus musculus [19] = test: Induction of glycemic control in db/db mouse assessed as reduction in microvesicular steatosis in liver at 10 to 30 nmol/kg, sc treated for 8 weeks administered on every 2 days by H and E staining based analysis; assay type: functional, organism-based; settings: dose 10-30 nmol/kg; summary of the method: as §1
Mus musculus [20] = test: Induction of glycemic control in db/db mouse assessed as reduction in […] in liver at 10 to 30 nmol/kg, sc treated for 8 weeks administered on every 2 days by H and E staining based analysis; assay type: functional, organism-based; settings: dose 10-30 nmol/kg
Mus musculus [21] = test: Induction of glycemic control in db/db mouse assessed as reduction in hepatocyte ballooning at 10 to 30 nmol/kg, sc treated for 8 weeks administered on every 2 days by H and E staining based analysis; assay type: functional, organism-based; settings: dose 10-30 nmol/kg; summary of the method: as §1
Mus musculus [22] = test: Effect on liver weight in db/db mouse at 10 to 30 nmol/kg, sc treated for 8 weeks administered on every 2 days; assay type: functional, organism-based; settings: dose 10-30 nmol/kg; summary of the method: as §2
Mus musculus [23] = test: Induction of glycemic control in db/db mouse assessed as reduction in proportion of iWAT weight to total body weight at 10 to 30 nmol/kg, sc treated for 8 weeks administered on every 2 days; assay type: functional, organism-based; settings: dose 10-30 nmol/kg; summary of the method: as §2
Mus musculus [24] = test: Induction of glycemic control in diet-induced obese C57BL/6 mouse assessed as decrease in total cholesterol level at 100 nmol/kg, sc treated for 40 days administered on every 4 days; assay type: functional, organism-based; settings: time 40.0 day; summary of the method: as §3
Mus musculus [25] = test: Blood glucose lowering effect in db/db mouse assessed as blood glucose level at 30 nmol/kg, sc treated for 8 weeks administered on every 2 days (reference value: 17 to 30 mmol/L); assay type: functional

Sequence of Albumin (P02768 whole entry): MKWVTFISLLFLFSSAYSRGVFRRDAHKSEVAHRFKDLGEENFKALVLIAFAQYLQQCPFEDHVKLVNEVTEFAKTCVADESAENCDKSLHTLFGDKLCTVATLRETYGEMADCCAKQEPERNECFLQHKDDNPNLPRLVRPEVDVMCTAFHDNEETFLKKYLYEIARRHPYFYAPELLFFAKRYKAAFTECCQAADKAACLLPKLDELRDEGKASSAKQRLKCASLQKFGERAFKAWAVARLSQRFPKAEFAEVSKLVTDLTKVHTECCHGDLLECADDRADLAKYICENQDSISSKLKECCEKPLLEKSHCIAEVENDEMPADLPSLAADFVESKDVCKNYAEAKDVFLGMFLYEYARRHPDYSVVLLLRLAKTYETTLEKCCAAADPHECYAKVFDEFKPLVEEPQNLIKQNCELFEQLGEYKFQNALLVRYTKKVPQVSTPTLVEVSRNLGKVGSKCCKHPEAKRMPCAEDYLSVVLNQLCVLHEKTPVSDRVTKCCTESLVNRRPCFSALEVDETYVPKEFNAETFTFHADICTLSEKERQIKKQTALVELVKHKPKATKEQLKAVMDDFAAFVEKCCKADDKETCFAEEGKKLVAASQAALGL

CCCCCCCCCCCCCCCC(=O)N[C@@H](CCC(=O)NCCCC[C@H](NC(=O)CCOCCOCCOCCOCCNC(=O)CCc1cn(CC(=O)N[C@@H](CCC(=O)NCCCC[C@H](NC(=O)[C@H](C)NC(=O)[C@H](C)NC(=O)[C@H](CCC(N)=O)NC(=O)CNC(=O)[C@H](CCC(=O)O)NC(=O)[C@H](CC(C)C)NC(=O)[C@H](Cc2ccc(O)cc2)NC(=O)[C@H](CO)NC(=O)[C@H](CO)NC(=O)[C@@H](NC(=O)[C@H](CC(=O)O)NC(=O)[C@H](CO)NC(=O)[C@@H](NC(=O)[C@H](Cc2ccccc2)NC(=O)[C@@H](NC(=O)CNC(=O)[C@H](CCC(=O)O)NC(=O)[C@H](C)NC(=O)[C@@H](N)Cc2cnc[nH]2)[C@@H](C)O)[C@@H](C)O)C(C)C)C(=O)N[C@@H](CCC(=O)O)C(=O)N[C@@H](Cc2ccccc2)C(=O)N[C@H](C(=O)N[C@@H](C)C(=O)N[C@@H](Cc2c[nH]c3ccccc23)C(=O)N[C@@H](CC(C)C)C(=O)N[C@H](C(=O)N[C@@H](CCCNC(=N)N)C(=O)NCC(=O)N[C@@H](CCCNC(=N)N)C(=O)NCC(=O)O)C(C)C)[C@@H](C)CC)C(=O)O)nn1)C(=O)NCCOCCOCCOCCOCCC(=O)N[C@@H](CCCCNC(=O)CC[C@H](NC(=O)CCCCCCCCCCCCCCC)C(=O)O)C(=O)OC)C(=O)O
fold change (FC) (Albumin): 8

CCCCCCCCCCCCCCCC(=O)N[C@@H](CCC(=O)NCCCC[C@@H](NC(=O)CCOCCOCCOCCOCCNC(=O)CCc1cn(CC(=O)N[C@@H](CCC(=O)NCCCC[C@H](NC(=O)[C@H](C)NC(=O)[C@H](C)NC(=O)[C@H](CCC(N)=O)NC(=O)CNC(=O)[C@H](CCC(=O)O)NC(=O)[C@H](CC(C)C)NC(=O)[C@H](Cc2ccc(O)cc2)NC(=O)[C@H](CO)NC(=O)[C@H](CO)NC(=O)[C@@H](NC(=O)[C@H](CC(=O)O)NC(=O)[C@H](CO)NC(=O)[C@@H](NC(=O)[C@H](Cc2ccccc2)NC(=O)[C@@H](NC(=O)CNC(=O)[C@H](CCC(=O)O)NC(=O)C(C)(C)NC(=O)[C@@H](N)Cc2cnc[nH]2)[C@@H](C)O)[C@@H](C)O)C(C)C)C(=O)N[C@@H](CCC(=O)O)C(=O)N[C@@H](Cc2ccccc2)C(=O)N[C@H](C(=O)N[C@@H](C)C(=O)N[C@@H](Cc2c[nH]c3ccccc23)C(=O)N[C@@H](CC(C)C)C(=O)N[C@H](C(=O)N[C@@H](CCCNC(=N)N)C(=O)NCC(=O)N[C@@H](CCCNC(=N)N)C(=O)NCC(=O)O)C(C)C)[C@@H](C)CC)C(=O)O)nn1)C(=O)NCCOCCOCCOCCOCCC(=O)N[C@H](CCCCNC(=O)CC[C@@H](NC(=O)CCCCCCCCCCCCCCCCC(=O)O)C(=O)O)C(=O)O)C(=O)O
EC50 [1]: 0.92 nM | EC50 [2]: 43.3 nM

CC[C@H](C)[C@H](NC(=O)[C@H](Cc1ccccc1)NC(=O)[C@H](CCC(=O)O)NC(=O)[C@H](CCCCNC(=O)COCCOCCNC(=O)COCCOCCNC(=O)CC[C@H](NC(=O)CCCCCCCCCCCCCCCCC(=O)O)C(=O)O)NC(=O)[C@H](C)NC(=O)[C@H](C)NC(=O)[C@H](CCC(N)=O)NC(=O)CNC(=O)[C@H](CCC(=O)O)NC(=O)[C@H](CC(C)C)NC(=O)[C@H](Cc1ccc(O)cc1)NC(=O)[C@H](CO)NC(=O)[C@H](CO)NC(=O)[C@@H](NC(=O)[C@H](CC(=O)O)NC(=O)[C@H](CO)NC(=O)[C@@H](NC(=O)[C@H](Cc1ccccc1)NC(=O)[C@@H](NC(=O)CNC(=O)[C@H](CCC(=O)O)NC(=O)C(C)(C)NC(=O)[C@@H](N)Cc1cnc[nH]1)[C@@H](C)O)[C@@H](C)O)C(C)C)C(=O)N[C@@H](C)C(=O)N[C@@H](Cc1c[nH]c2ccccc12)C(=O)N[C@@H](CC(C)C)C(=O)N[C@H](C(=O)N[C@@H](CCCNC(=N)N)C(=O)NCC(=O)N[C@@H](CCCNC(=N)N)C(=O)NCC(=O)O)C(C)C
inhibition (Mus musculus [3]): Active | Activity (Mus musculus [4]): inactive | Activity (Mus musculus [5]): Active | Activity (Mus musculus [6]): Active | Activity (Pancreatic islet): inactive | Activity (Mus musculus [7]): Dose-dependent-effect | Activity (Mus musculus [8]): Active | Activity (Mus musculus [9]): inactive | Activity (Mus musculus [10]): inactive | Activity (Mus musculus [11]): No effect | Activity (Mus musculus [12]): Active | Activity (Mus musculus [13]): inactive | EC50 (Mus musculus [14]): 9.24 nM | Activity (Mus musculus [15]): inactive | Activity (Mus musculus [16]): No effect | Activity (Mus musculus [17]): No effect | Activity (Mus musculus [18]): inactive | Activity (Mus musculus [19]): Active | Activity (Mus musculus [20]): Active | Activity (Mus musculus [21]): Active | Activity (Mus musculus [22]): No effect | Activity (Mus musculus [23]): Active | Activity (Mus musculus [24]): Active | Activity (Mus musculus [25]): 17.7 mmol/L
